Screening results from PubChem.
Vif imaging = inhibitors of HIV Vif; AID 602346; 0.35% of 340,000 active; HEK293T cells, Vif self-association by quenched fluorescence, imaging, 24 h; inhibition, % at 7.49 µM; in the data active means inhibition above about 50%, passing the limit was not always enough
NPR1 activator = GC-A (human) enzyme activation. P16066. HEK293 GC-A cells, cGMP TR-FRET, EC30 ANP; 0% at EC30 ANP, 100% saturating ANP. activation, % at 10 µM. 0.14% of 370,000 active; in the data active means activation above about 40%
CaV13 FRET inh = Disruptors of the CACNA1D IQ motif to Ca2+-dependent inactivation inhibitor domain association, primary screening, Förster resonance energy transfer in intact living …; 0.098% of 340,000 active; inhibition, % at 12.3 µM; HEK cells, CFP/YFP FRET ICDI-IQ, plate reader, 10 min; percent FRET-ratio fall versus neutral wells;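 active means mean replicate inhibition of at least 30% and at least 1% of replicates passing that level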;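 further: 0% = median of the neutral control wells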
Xi reactivation = X-chromosome reactivation activator. AID 743238. 0.055% of 360,000 active. activation, % at 7.58 µM. XiGFP mouse fibroblasts, % GFP-positive cells imaging, 3 d; cells co-treated with 5-aza-dC sensitizer; scaled so ellipticine positive control = 100%;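 active means mean normalized replicate activation at least 10% and every replicate at or above 10%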;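 further: 0% = median of on-plate neutral control wells and 100% = ellipticine 6 µM median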
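Material: SV40-immortalized XiGFP fibroblast cells, line 68-5-11 | Buffer or medium: DMEM containing 5-aza-dC | Dosing: One concentration, pinned | Times: 3 d treatment, 15 min room-temperature fixation | Controls: Ellipticine 6 µM positive control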
N-glyco inh = blocks N-linked glycosylation in D54 reporter cells; D54 ERlucT glycosylation luciferase reporter, 24 h; percent of 100 nM tunicamycin response; reporter increase, % at 12.5 µM; 0.23% of 360,000 active;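 active means mean luciferase reporter signal, scaled so untreated is 0 and the glycosylation-blocking control 100, at or above a set limit in every replicate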;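 further: luciferase carries N-glycosylation sites so blocking glycosylation raises the light; 0% = median of neutral control wells and 100% = median of 100 nM tunicamycin wells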
GC-B act = GC-B (human) receptor activation; P20594; HEK293-GC-B cells, CNP EC30, cGMP TR-FRET; 0% at EC30 CNP, 100% saturating CNP; activation, % at 10 µM; 0.11% of 370,000 active;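 active means activation at 10 µM reaching about 35% in either raw or pattern-adjusted values, limit read from the data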
* = called active by the depositor. In the library only some 0.7% were active in any assay of this set; here they are far more common.

`COc1cc2ccccc2cc1C(=O)Nc1ccc(Cl)cn1` gave Vif imaging 84*, NPR1 activator -9, CaV13 FRET inh -2, Xi reactivation 0, N-glyco inh 0 and GC-B act 5.
Screening CC[n+]1c(/C=C/c2c[nH]c3ccccc23)ccc2cc(C)ccc21 returned NPR1 activator -50, CaV13 FRET inh -194, Xi reactivation 103* and GC-B act -34.
Screening Cc1csc(SCC(=O)N(C)C2CCS(=O)(=O)C2)n1 (stereo not drawn) returned Vif imaging -2, NPR1 activator 5, CaV13 FRET inh -6, Xi reactivation 0, N-glyco inh 0 and GC-B act 90*.
For COc1cccc(N2CC(O)=C(c3nc4ccccc4c(=O)[nH]3)C2=N)c1 the results were Vif imaging 12 and N-glyco inh 36*.
`CCc1ccc(Nc2nnc(SC(C)C(=O)NC3CC3)s2)cc1` (stereo not drawn) gave Vif imaging 0, NPR1 activator 5, CaV13 FRET inh -3, Xi reactivation 3, N-glyco inh 1 and GC-B act -5.
C[C@H](NS(=O)(=O)c1c(Cl)cccc1Cl)C(=O)NNC(=O)COc1ccccc1F was read as Vif imaging 52*, NPR1 activator 6, CaV13 FRET inh -13, Xi reactivation 0, N-glyco inh 3 and GC-B act -1.
For Cc1ccc2c(c1)N(C(=O)CCC(=O)NCCCN1CCOCC1)CC(C)O2 (stereo not drawn) the results were Vif imaging 5, NPR1 activator 3, CaV13 FRET inh 47*, Xi reactivation 0, N-glyco inh 1 and GC-B act -1.
`CC1CCN(S(=O)(=O)c2ccc(NC(=O)Cn3nnc(-c4ccccc4)n3)cc2)CC1` gave Vif imaging -3, NPR1 activator -5, CaV13 FRET inh -3, N-glyco inh 47* and GC-B act 0.
CCn1c2ccccc2c2cc(NC(=O)COC(=O)c3cccc(S(=O)(=O)NC)c3)ccc21 was read as Vif imaging -4, NPR1 activator -6, CaV13 FRET inh -15, Xi reactivation 0, N-glyco inh 24 and GC-B act 2.
For NC(=O)CC(NC(=O)c1ccc(Br)cc1)c1ccc(NC2CCCCCC2)c([N+](=O)[O-])c1 (stereo not drawn) the results were Vif imaging 70*, NPR1 activator 1, Xi reactivation 0, N-glyco inh 14 and GC-B act 5.
`C[C@@]12C(=O)Nc3ccc(Br)cc3C(=O)N1[C@H]1c3cc(Br)ccc3OC[C@@H]1[C@@H]2c1ccccc1` gave Vif imaging -3, NPR1 activator -5, CaV13 FRET inh -10, Xi reactivation 0, N-glyco inh 15 and GC-B act 1.
For C[C@H](Cc1ccccc1)Nc1ncnc2c1ncn2[C@@H]1O[C@H](CO)[C@@H](O)[C@H]1O the results were Vif imaging 65*, NPR1 activator 2, CaV13 FRET inh -5, Xi reactivation 0, N-glyco inh 0 and GC-B act -5.
C[C@@H]1CN([C@H](C)CO)C(=O)c2cc(NS(C)(=O)=O)ccc2O[C@H]1CN(C)Cc1ccc(C(=O)Nc2ccccc2N)cc1 was read as Xi reactivation 0.
Screening CC(=NNc1ccc2ccccc2n1)c1ccccn1 returned NPR1 activator -16, CaV13 FRET inh -12, Xi reactivation 33* and GC-B act 5.
`Cc1ccccc1OCCC(=O)N(Cc1ccccc1)c1c(N)n(Cc2ccccc2)c(=O)[nH]c1=O` gave NPR1 activator -3, Xi reactivation 1, N-glyco inh 6 and GC-B act -1.
Screening NC(=S)N/N=C1\CC(c2ccc3c(c2)OCCCO3)Oc2ccc(F)cc21 (stereo not drawn) returned Vif imaging -2, NPR1 activator 16, CaV13 FRET inh 8, Xi reactivation 0, N-glyco inh -2 and GC-B act 22.
Screening CN(C)CCNc1ccc2nnn3c4ccc(O)cc4c(=O)c1c23 returned Vif imaging -9, NPR1 activator -2, CaV13 FRET inh -7, Xi reactivation 0, N-glyco inh inconclusive and GC-B act -5.
